Columns and labels:
Type in all cases: functional, cell-based
SK-MEL-2 = assay: Cytotoxicity against human SK-MEL-2 cells after 3 days by SRB assay; details: SK-MEL-2, 72 h
Method in brief: (§1)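 Cells kept in RPMI-1640 with 25 mM HEPES, 0.25% sodium bicarbonate, 10% FBS and 100 µg/mL kanamycin. Freshly trypsinized cells seeded at 1500-7500 per well, with compound added from DMSO-diluted stock. After 3 days, attached cells fixed with cold 50% TCA and stained with 0.4% SRB. Bound dye solubilized and absorbance read at 562 nm. IC50 is 50% growth reduction, mean of three determinations.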

HCT-8 = assay: Cytotoxicity against human HCT8 cells after 3 days by SRB assay; details: HCT-8, 72 h; method in brief: as §1
KB = assay: Cytotoxicity against human KB cells after 3 days by SRB assay; details: 72 h; method in brief: as §1
[1] = Cytotoxicity against human KBVIN cells after 3 days by SRB assay; details: 72 h; method in brief: as §1
A549 = assay: Cytotoxicity against human A549 cells after 3 days by SRB assay; details: A549, 72 h; method in brief: as §1
1A9 = assay: Cytotoxicity against human 1A9 cells after 3 days by SRB assay; details: 1A9, 72 h; method in brief: as §1
MCF7 = assay: Cytotoxicity against human MCF7 cells after 3 days by SRB assay; details: MCF7, 72 h; method in brief: as §1

SMILES	IC50 (SK-MEL-2) [nM]	IC50 (HCT-8) [nM]	IC50 (KB) [nM]	IC50 [1] [nM]	IC50 (A549) [nM]	IC50 (1A9) [nM]	IC50 (MCF7) [nM]
C=C1C(=O)O[C@H]2[C@H]1[C@@H](OC(=O)[C@@]1(C)CO1)CC(=C)[C@@H]1C[C@H](OC(=O)[C@H](O)[C@@H](NC(=O)c3ccccc3)c3ccccc3)[C@@]3(CO3)[C@H]21	1000	500	300	7500	800	200	–
C=C1C(=O)O[C@H]2[C@H]1[C@@H](OC(=O)[C@](C)(O)CBr)CC(=C)[C@@H]1C[C@H](O)[C@](O)(CBr)[C@H]21	–	–	1100	1300	4200	400	–
C=C1C(=O)O[C@H]2[C@H]1[C@@H](OC(=O)[C@](C)(O)CI)CC(=C)[C@@H]1C[C@H](O)[C@]3(CO3)[C@H]21	–	–	2000	1800	7300	800	–
C=C1C(=O)O[C@H]2[C@H]1[C@@H](OC(=O)[C@@]1(C)CO1)CC(=C)[C@@H]1C[C@H](OC(=O)[C@@H]3OC(c4ccccc4)=N[C@H]3c3ccccc3)[C@@]3(CO3)[C@H]21	1500	500	2600	2600	3400	800	–
C=C1C(=O)O[C@H]2[C@H]1[C@@H](OC(=O)[C@](C)(O)CBr)CC(=C)[C@@H]1C[C@H](O)[C@]3(CO3)[C@H]21	3600	1300	1100	6300	4300	1100	–
C=C1C(=O)O[C@H]2[C@H]1[C@@H](OC(=O)[C@](C)(O)CI)CC(=C)[C@@H]1C[C@H](O)[C@](O)(CI)[C@H]21	2600	1300	1000	5500	3600	1300	–
C=C1C(=O)O[C@H]2[C@H]1[C@@H](OC(=O)[C@@]1(C)CO1)CC(=C)[C@@H]1C[C@H](O)[C@](O)(CI)[C@H]21	9400	4500	4100	18600	13700	5600	–
C=C(C)C(=O)O[C@H]1CC(=C)[C@@H]2C[C@H](O)C(=C)[C@@H]2[C@H]2OC(=O)C(=C)[C@@H]21 [AGUERIN B]	–	–	–	–	26400	–	3300
C=C1C(=O)O[C@H]2[C@H]1[C@@H](OC(=O)[C@](C)(O)CO)CC(=C)[C@@H]1C[C@H](O)[C@]3(CO3)[C@H]21 [BABYLIN A]	–	–	–	–	> 26300	–	> 26300
C=C1C(=O)O[C@H]2[C@H]1[C@@H](OC(=O)[C@@]1(C)CO1)CC(=C)[C@@H]1C[C@H](O)[C@](O)(CO)[C@H]21 [BABYLIN B]	–	–	–	–	> 26300	–	> 26300
C=C1C(=O)O[C@H]2[C@H]1[C@@H](OC(=O)[C@@](C)(O)CO)CC(=C)[C@@H]1C[C@H](O)[C@@](O)(CCl)[C@H]21 [CEBELLIN J]	–	–	–	–	> 24000	–	> 24000
C=C1C(=O)O[C@H]2[C@H]1[C@@H](OC(=O)[C@](C)(O)CCl)CC(=C)[C@@H]1C[C@H](O)[C@](O)(CCl)[C@H]21 [CENTAUREPENSIN]	–	–	4100	2800	10300	700	–
C=C1C(=O)O[C@H]2[C@H]1[C@@H](OC(=O)[C@](C)(O)CCl)CC(=C)[C@@H]1C[C@H](O)[C@]3(CO3)[C@H]21 [CHLOROHYSSOPIFOLIN C]	–	1600	2000	1500	9300	800	1500
C=C(CO)C(=O)O[C@H]1CC(=C)[C@@H]2C[C@H](O)C(=C)[C@@H]2[C@H]2OC(=O)C(=C)[C@@H]21 [CYNAROPICRIN]	5800	–	15900	–	16500	–	3200
C=C(CO)C(=O)O[C@H]1CC(=C)[C@@H]2C[C@H](O)[C@]3(CO3)[C@@H]2[C@H]2OC(=O)C(=C)[C@@H]21 [JANERIN]	8000	5500	3000	25900	19900	5000	–
CO[C@@]12[C@H](COC(N)=O)C3=C(C(=O)C(C)=C(N)C3=O)N1C[C@@H]1N[C@@H]12 [MITOMYCIN]	–	600	600	–	300	–	1500
CC(=O)O[C@H]1C(=O)[C@@]2(C)[C@H]([C@H](OC(=O)c3ccccc3)[C@]3(O)C[C@H](OC(=O)[C@H](O)[C@@H](NC(=O)c4ccccc4)c4ccccc4)C(C)=C1C3(C)C)[C@]1(OC(C)=O)CO[C@@H]1C[C@@H]2O [PACLITAXEL]	–	13	1	–	–	2	–
C=C1C(=O)O[C@H]2[C@H]1[C@@H](OC(=O)[C@]1(C)CO1)CC(=C)[C@@H]1C[C@H](O)[C@]3(CO3)[C@H]21 [REPIN]	2500	800	1400	800	2500	300	1100
